In paper PMC8576641 (The Journal of organic chemistry, 2021):
Marks after values point to notes of the source that are not given here. No end group written: not given here.

What was measured:
[1] = 298 K; average of HN CSD values at T(L3), K(S+1) and G(L4) ΔδHα/α', K1R-HP7 as fully-folded state; cited from earlier work
CD thermal denaturation = assay type: physicochemical; details: for β-Strap %-fold χF at 291K: local β-strap folding at 291 K (18 °C) from best-fitted melting curves of [θ(T)]228, phosphate buffer 15 mM, pH 6.5; for T·ΔΔSF°: entropic difference between pairs as printed: 2b/2a, 3d/3e; for χF / % fold (NMR and CD collectively): 291 K, NMR and CD data together; for ΔGF*: free energy at temperature T* of maximal stability, from thermostability curves; for % folded below 50 °C: plateau of thermal stability from 0 to ~50 °C, dynamic equilibrium of stable conformational states; for ΔCpF°: heat capacity of folding
[2] = Kinetic solubility in phosphate buffer; assay type: physicochemical; details: phosphate buffer (PB, 50 mM), pH 7.4
[3] = Loop %-folding by 1H NMR from glycine Hα/α' splitting; assay type: physicochemical; details: 291 K; ΔδHα/α'G(L4) model with 0.33 ppm as fully-folded state (model of ref 27)
How it was run: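 Peptide samples at 3–10 mM for 1H NMR, TOCSY (80 ms mixing), NOESY (200 ms mixing) and 1H–13C HSQC. Samples for 1H–15N HSQC and HMBC were at 10–20 mM, with some constructs at 10–70 mM. Chemical shift deviations are experimental δH minus calculated random-coil δH. Random-coil values were checked against random-coil reference peptides (Δ|CSD| ≤ 0.20 ppm).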

Substance | β-Strap %-fold χF at 291K (CD thermal denaturation) [%] | solubility [2] [mM] | Loop %-fold χF (value in parentheses) [3] [%] | also measured
Ac-NPATGK-NH2 [Loop] | – | – | – | Loop %-fold χF [1]: 6 ± 7%^d
Ac-W-NPATGK-W-NH2 [Tr-HP7] | – | – | – | Loop %-fold χF [1]: 49 ± 1%^d
Ac-WDDATKTWTG-NH2 [1b] | 54 ± 7 | 35.3 | – | –
Ac-WNPATGKWTG-NH2 [1a] | 28 ± 1 | 2.9 | 70 | –
Ac-WTFNPATGKFKWTG-NH2 [1c] | 63 ± 4 | 22.3 | 151 | –
Ac-WVWGPGTGKWVW-NH2 [2b] | 56 ± 1 | 0.8 | 9 | T·ΔΔSF° (CD thermal denaturation): 3.25 kcal/mol
Ac-WVWNPATGKWVW-NH2 [2a] | 99 ± 1 | 1.2 | 154 | χF / % fold (NMR and CD collectively) (CD thermal denaturation): > 90%; ΔGF° (CD thermal denaturation; folding free energy at 298 K, two-state model from CD melts): -2.36 kcal/mol; ΔGF* (CD thermal denaturation): -2.50 kcal/mol; % folded below 50 °C (CD thermal denaturation): > 80%
KTW-NPATGK-WTE [HP7] | – | – | – | Loop %-fold χF [1]: 89 ± 1%^d
RWHWNPATGKWVWE [3b] | 95 ± 2 | 56.3 | 167 | ΔGF* (CD thermal denaturation): -1.84 kcal/mol; ΔCpF° (CD thermal denaturation; two-state model from CD melts): −158 ± 3 cal·mol^−1·deg^−1; % folded below 50 °C (CD thermal denaturation): > 80%
RWNPATGKWE [3c] | 84 ± 11 | 39.5 | 139 | ΔCpF° (CD thermal denaturation; two-state model from CD melts): −106 cal·mol^−1·deg^−1
RWVWGGGGKKGGGGWVWE [3d] | 88 ± 1 | 5.8 | – | T·ΔΔSF° (CD thermal denaturation): -3.53 kcal/mol
RWVWNPATGKWVWE [3a] | 89 ± 14 | 27.1 | 154 | χF / % fold (NMR and CD collectively) (CD thermal denaturation): 89–93%; ΔCpF° (CD thermal denaturation; two-state model from CD melts): −53 cal·mol^−1·deg^−1; % folded below 50 °C (CD thermal denaturation): > 80%
RWVWRDYRFDMGFDWVWE [3e] | 55 ± 1 | 0.6 | – | –
RWVWRDYRGDMGFDWVWE [3f] | 82 ± 1 | 8.2 | – | ΔGF* (CD thermal denaturation): -3.18 kcal/mol
